Assay [1] in a line: Inhibition of PKA kinase. More on the design: species or system Bos taurus. The method, boiled down: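 Bovine heart PKA (2 units) with 500 ng GST-TK fusion substrate and 25 μM [32P]ATP, in 50 mM Tris pH 7.5, 10 mM MgCl2. Incubated 1 h at 30 °C. Read-out by TCA precipitation.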
For another assay, the target named is Protein kinase C (PKC). Nature of the assay: Inhibition of rat brain PKC kinase. The method, boiled down: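 Commercial PKC assay system run at 20 μM ATP. Read-out by spotting onto p81 phosphocellulose.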
Assay [2] is described as follows: Inhibition of Mitogen-activated protein kinase. More on the design: species or system Xenopus laevis.
The target in assay [3] is Epidermal growth factor receptor (Homo sapiens, UniProt P00533). In words: Inhibition of Epidermal growth factor receptor.
Epidermal growth factor receptor, sequence (P00533 whole entry): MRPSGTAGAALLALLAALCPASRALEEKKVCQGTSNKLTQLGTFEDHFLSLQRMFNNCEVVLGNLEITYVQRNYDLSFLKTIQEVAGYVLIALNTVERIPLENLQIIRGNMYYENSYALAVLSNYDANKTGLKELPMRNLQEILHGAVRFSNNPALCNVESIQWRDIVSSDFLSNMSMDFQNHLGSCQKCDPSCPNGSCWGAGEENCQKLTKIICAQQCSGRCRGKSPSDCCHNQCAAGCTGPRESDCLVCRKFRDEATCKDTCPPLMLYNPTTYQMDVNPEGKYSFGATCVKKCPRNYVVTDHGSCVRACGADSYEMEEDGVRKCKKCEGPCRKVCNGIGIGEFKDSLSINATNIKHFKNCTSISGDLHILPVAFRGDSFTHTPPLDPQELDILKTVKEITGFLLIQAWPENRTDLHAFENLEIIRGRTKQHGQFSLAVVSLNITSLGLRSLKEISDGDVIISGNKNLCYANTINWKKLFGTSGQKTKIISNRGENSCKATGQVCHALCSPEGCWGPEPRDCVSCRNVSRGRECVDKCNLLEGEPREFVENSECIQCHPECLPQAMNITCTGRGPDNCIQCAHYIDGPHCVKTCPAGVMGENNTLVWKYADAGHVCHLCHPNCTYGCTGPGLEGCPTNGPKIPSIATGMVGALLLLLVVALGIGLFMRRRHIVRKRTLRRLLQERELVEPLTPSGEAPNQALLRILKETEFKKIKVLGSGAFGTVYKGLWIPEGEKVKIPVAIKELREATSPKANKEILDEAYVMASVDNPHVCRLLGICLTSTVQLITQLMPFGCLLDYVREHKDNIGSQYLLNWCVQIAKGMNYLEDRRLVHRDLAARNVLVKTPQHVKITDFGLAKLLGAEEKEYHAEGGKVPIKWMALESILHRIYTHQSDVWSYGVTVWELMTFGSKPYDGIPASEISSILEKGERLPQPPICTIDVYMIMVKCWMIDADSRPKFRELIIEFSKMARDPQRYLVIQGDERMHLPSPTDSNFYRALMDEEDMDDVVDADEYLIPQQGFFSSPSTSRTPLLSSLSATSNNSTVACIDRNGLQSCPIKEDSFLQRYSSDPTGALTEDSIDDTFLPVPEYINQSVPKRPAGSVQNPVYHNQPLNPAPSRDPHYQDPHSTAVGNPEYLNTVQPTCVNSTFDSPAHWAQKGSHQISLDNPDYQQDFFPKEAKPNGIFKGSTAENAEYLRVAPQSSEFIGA
Assay [4] deals with Cyclin-dependent kinase 4/cyclin D1 (Homo sapiens, UniProt P11802). Nature of the assay: Inhibition of Cyclin-dependent kinase 4-cyclin D1. Type of assay: protein-complex assay.
Cyclin-dependent kinase 4/cyclin D1, sequence (P11802 whole entry): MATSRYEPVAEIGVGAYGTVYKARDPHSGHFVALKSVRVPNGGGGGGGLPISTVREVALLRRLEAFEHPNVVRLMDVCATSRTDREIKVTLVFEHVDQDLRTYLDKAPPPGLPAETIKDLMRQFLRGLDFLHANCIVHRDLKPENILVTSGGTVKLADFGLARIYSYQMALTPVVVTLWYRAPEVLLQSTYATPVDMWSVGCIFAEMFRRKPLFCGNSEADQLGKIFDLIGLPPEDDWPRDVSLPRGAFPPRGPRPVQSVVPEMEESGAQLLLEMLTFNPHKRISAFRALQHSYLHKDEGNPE
Cyclin-dependent kinase 4/cyclin D1, sequence (P24385 whole entry, further chain): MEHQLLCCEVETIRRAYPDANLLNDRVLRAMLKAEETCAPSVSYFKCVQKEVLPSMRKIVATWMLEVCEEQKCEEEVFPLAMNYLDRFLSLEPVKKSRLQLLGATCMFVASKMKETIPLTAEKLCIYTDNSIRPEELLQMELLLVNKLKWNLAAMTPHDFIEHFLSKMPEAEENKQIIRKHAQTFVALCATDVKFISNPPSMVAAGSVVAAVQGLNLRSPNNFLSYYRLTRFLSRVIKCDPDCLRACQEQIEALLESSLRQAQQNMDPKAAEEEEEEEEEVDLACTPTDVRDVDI
Assay [5] deals with Cyclin-dependent kinase 2/cyclin E (Homo sapiens, UniProt P24941). Nature of the assay: Inhibition of Cyclin-dependent kinase 2-cyclin E. The format is protein-complex assay.
Assay [6] concerns the target Cyclin-dependent kinase 1/cyclin B1 (Homo sapiens, UniProt P06493). Type of assay: protein-complex assay.
The next assay has as its system MIA PaCa-2. In words: cells. As to conditions: Homo sapiens.
Assay [7] addresses Cyclin-dependent kinase 2/cyclin A (Homo sapiens, UniProt P24941). Nature of the assay: Inhibition of Cyclin-dependent kinase 2-cyclin A. The format is protein-complex assay.
A further assay concerns PC-3. In words: cells. The following applies: Homo sapiens.
Assay [8] can be described thus: Inhibition of Cyclin-dependent kinase 1-cyclin A. Also on record: species or system Homo sapiens.
In a further assay the test system is HCT-116. In words: cells. As to conditions: Homo sapiens.
Another assay deals with A2780. In words: cells. As to conditions: Homo sapiens.

Some results are limits rather than exact numbers.

Cyclin-dependent kinase 1/cyclin B1, sequence (P06493 whole entry): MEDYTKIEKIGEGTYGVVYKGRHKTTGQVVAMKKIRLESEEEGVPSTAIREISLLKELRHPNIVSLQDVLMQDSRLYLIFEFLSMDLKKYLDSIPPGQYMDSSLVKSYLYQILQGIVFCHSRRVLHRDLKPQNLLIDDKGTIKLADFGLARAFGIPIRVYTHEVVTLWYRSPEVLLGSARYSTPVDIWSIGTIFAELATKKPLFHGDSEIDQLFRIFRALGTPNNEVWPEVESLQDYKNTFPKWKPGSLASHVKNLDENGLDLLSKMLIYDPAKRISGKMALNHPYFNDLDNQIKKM
Cyclin-dependent kinase 1/cyclin B1, sequence (P14635 whole entry, further chain): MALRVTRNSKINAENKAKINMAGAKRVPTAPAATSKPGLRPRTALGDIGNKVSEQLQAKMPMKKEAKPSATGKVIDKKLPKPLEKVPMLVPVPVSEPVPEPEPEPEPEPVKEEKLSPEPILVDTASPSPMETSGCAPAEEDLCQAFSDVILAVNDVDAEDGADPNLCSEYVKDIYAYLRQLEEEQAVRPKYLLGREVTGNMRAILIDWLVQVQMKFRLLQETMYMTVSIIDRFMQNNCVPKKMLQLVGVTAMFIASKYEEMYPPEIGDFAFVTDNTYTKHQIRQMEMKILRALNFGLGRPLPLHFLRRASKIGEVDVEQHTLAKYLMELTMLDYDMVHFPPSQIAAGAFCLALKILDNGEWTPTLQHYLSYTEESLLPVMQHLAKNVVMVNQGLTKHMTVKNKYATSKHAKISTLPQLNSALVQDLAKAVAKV

Turning to `CN1CC[C@H](c2c(O)cc(O)c3c(=O)cc(Oc4ccccc4Cl)oc23)[C@H](O)C1`, the IC50 (in general, the concentration at which inhibition is half-maximal) in assay [1] is above 50 µM; on Protein kinase C (PKC) it was above 50 µM; in assay [2] it was above 25 µM; in [3] it was above 50 µM.

For the compound `CN1CCC(c2c(O)cc(O)c3c(=O)cc(Sc4ccccc4)oc23)C(O)C1` (racemic), the IC50 is 4.1 µM in assay [4], 6.59 µM in [5] and 0.44 µM in assay [6].

Consider `CN1CCC(c2c(O)cc(O)c3c(=O)cc(SC(C)(C)C)oc23)C(O)C1` (racemic), for which the IC50 in assay [4] amounted to 2.07 µM; in [5] it was 1.07 µM; in [6], 0.08 µM.

For the compound `CN1CCC(c2c(O)cc(O)c3c(O)c/c(=N\c4ccccc4)oc23)C(O)C1` (racemic), the IC50 in [4] was above 25 µM; in [5], above 25 µM; in assay [6], 16.3 µM.

For `CN1CCC(c2c(O)cc(O)c3c(=O)cc(N4CCCCC4)oc23)C(O)C1` (racemic), the IC50 in [4] came to 3.7 µM; in assay [5] it was 9.69 µM; in assay [6], 2.5 µM.

Consider `Cc1cc(C)nc(Sc2cc(=O)c3c(O)cc(O)c(C4CCN(C)CC4O)c3o2)n1` (racemic), for which the IC50 in [4] turned out to be 82.5 µM; in assay [5], 40.4 µM; in assay [6], 6.4 µM.

Regarding `CCSc1cc(=O)c2c(O)cc(O)c(C3CCN(C)CC3O)c2o1` (racemic), the IC50 came out at 2.06 µM in [4], 3.93 µM in assay [5] and 0.46 µM in [6].

For the compound `CN1CC[C@H](c2c(O)cc(O)c3c(=O)cc(Sc4ccccc4Cl)oc23)[C@H](O)C1` (stereo in doubt; 16), the IC50 was above 50 µM in assay [1]; 16.1 µM against Protein kinase C (PKC); 0.03 µM in the assay on MIA PaCa-2; 16.2 µM in [4]; 2.1 µM in [5]; 1.5 µM in [7]. In addition, the IC50 with PC-3 is 0.02 µM; in [2] it was above 25 µM; in [8] it was 0.16 µM; in the assay with HCT-116, 0.21 µM; in assay [6] it was 0.11 µM; in assay [3] it was above 50 µM. This compound gave an IC50 in the assay on A2780 of 0.87 µM.

`CN1CC[C@H](c2c(O)cc(O)c3c(=O)cc(Sc4ccccc4Cl)oc23)[C@H](O)C1` (stereo in doubt; 21): the IC50 was above 25 µM in assay [4], 4.4 µM in [5] and 6.1 µM in assay [6].

As to `CN1CC[C@H](c2c(O)cc(O)c3c(=O)cc(-c4ccccc4Cl)oc23)[C@H](O)C1` [ALVOCIDIB], the IC50 was above 50 µM in assay [1], 14 µM at Protein kinase C (PKC), 19 µM in assay [2] and 0.05 µM in [8].

For the compound `COC(=O)[C@@]1(Cc2ccc(O)c(CC=C(C)C)c2)OC(=O)C(O)=C1c1ccc(O)cc1` [BUTYROLACTONE I], the IC50 in assay [1] came out at 260 µM; against Protein kinase C (PKC) it was 160 µM; in [4], 1000 µM; in [2], 94 µM; in [3] it was 590 µM.

Consider `Cn1cnc2c(NCc3ccccc3)nc(NCCO)nc21` [OLOMOUCINE], for which the half-maximal inhibitory concentration (IC50) was 2000 µM in assay [1], 1000 µM against Protein kinase C (PKC) and 30 µM in assay [2].

Source of the values: ChEMBL document CHEMBL1133502, “Thio- and oxoflavopiridols, cyclin-dependent kinase 1-selective inhibitors: synthesis and biological effects” (J Med Chem, 2000).
